Reference: ChEMBL document CHEMBL1147003, “Anti-Plasmodium activity of imidazole-dioxolane compounds” (Bioorg Med Chem Lett, 2006)

Experiments:
Plasmodium falciparum = assay: Antimalarial activity against Plasmodium falciparum; format: functional, organism-based
Summary of the method: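 pLDH read-out of P. falciparum growth. Compounds in DMSO (10 mg/mL) serially diluted twofold in duplicate. Non-synchronous culture added at 5% hematocrit, 2% parasitemia. Incubated 72 h at 37 °C under 95% N2/3% CO2/2% O2. Sample of resuspended wells mixed with pLDH assay mixture, absorbance at 540 nm after 1 h. IC50 from non-linear regression, mean ± SD of four independent assays.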

CHO [1] = assay: Selectivity index as IC50 CHO/IC50 Plasmodium falciparum; format: functional
CHO [2] = assay: Cytotoxicity against CHO cell line; format: functional, cell-based, Cricetulus griseus
Summary of the method: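 CHO cells in RPMI-1640 with 10% FBS, 25 mM HEPES and gentamicin, grown to 50% confluency before compounds added in DMSO. Viability after 24 h by MTT (1 mg/mL), 30 min further incubation, medium removed, DMSO added, absorbance at 540 nm. Run in quadruplicate. IC50 by non-linear regression.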

With Oc1ccc(SC[C@@H]2CO[C@@](CCc3ccc(Cl)cc3)(Cn3ccnc3)O2)cc1 the IC50 (Plasmodium falciparum; Plasmodium falciparum) was 0.06 µM, the “Ratio IC50” value (CHO [1]) was 181.6 and the IC50 (CHO [2]; Cricetulus griseus, CHO) was 10.9 µM.

With C[C@@H]1CO[C@](CCc2ccc(Cl)cc2)(Cn2ccnc2)O1.Cl the IC50 (Plasmodium falciparum; Plasmodium falciparum) was 23 µM, the “Ratio IC50” value (CHO [1]) was 4.4 and the IC50 (CHO [2]; Cricetulus griseus, CHO) was 102 µM.

Cl.Clc1ccc(CCC2(Cn3ccnc3)SCCS2)cc1 was tested, and the IC50 (Plasmodium falciparum; Plasmodium falciparum) was 2.3 µM, the “Ratio IC50” value (CHO [1]) was 10.9 and the IC50 (CHO [2]; Cricetulus griseus, CHO) was 25 µM.

CCC(COC(C)=O)n1ccnc1 (stereo unspecified) was tested, and the IC50 (Plasmodium falciparum; Plasmodium falciparum) was 8.3 µM, the “Ratio IC50” value (CHO [1]) was 222.7 and the IC50 (CHO [2]; Cricetulus griseus, CHO) was 1850 µM.

With COc1ccc(OC[C@@H]2CO[C@](CCc3ccc(Cl)cc3)(Cn3ccnc3)O2)cc1.Cl the IC50 (Plasmodium falciparum; Plasmodium falciparum) was 0.8 µM, the “Ratio IC50” value (CHO [1]) was 18.8 and the IC50 (CHO [2]; Cricetulus griseus, CHO) was 15 µM.

In the case of Cc1ccc(S(=O)(=O)OC[C@@H]2CO[C@](CCc3ccc(Cl)cc3)(Cn3ccnc3)O2)cc1, the IC50 (Plasmodium falciparum) is reported as 1.2 µM, the “Ratio IC50” value (CHO [1]) is reported as 3.2 and the IC50 (CHO [2]; cho) is reported as 3.8 µM.

In the case of COc1ccc(SC[C@@H]2CO[C@@](CCc3ccc(Cl)cc3)(Cn3ccnc3)O2)cc1.Cl, the IC50 (Plasmodium falciparum; Plasmodium falciparum) is reported as 3.5 µM, the “Ratio IC50” value (CHO [1]) is reported as 1.1 and the IC50 (CHO [2]; Cricetulus griseus, CHO) is reported as 3.7 µM.

Cl.Cl.Nc1ccccc1SC[C@@H]1CO[C@](CCc2ccc(Cl)cc2)(Cn2ccnc2)O1 was tested, and the IC50 (Plasmodium falciparum; Plasmodium falciparum) was 0.6 µM, the “Ratio IC50” value (CHO [1]) was 10 and the IC50 (CHO [2]; Cricetulus griseus, CHO) was 6 µM.

For C[C@H]1CO[C@](CCc2ccc(Cl)cc2)(Cn2ccnc2)O1.Cl, the IC50 (Plasmodium falciparum; Plasmodium falciparum) was 18 µM, the “Ratio IC50” value (CHO [1]) was 4.6 and the IC50 (CHO [2]; Cricetulus griseus, CHO) was 82 µM.

With Cl.Nc1cccc(SC[C@H]2CO[C@](CCc3ccc(Cl)cc3)(Cn3ccnc3)O2)c1 the IC50 (Plasmodium falciparum; Plasmodium falciparum) was 2.5 µM, the “Ratio IC50” value (CHO [1]) was 3.7 and the IC50 (CHO [2]; Cricetulus griseus, CHO) was 9.2 µM.

In the case of Cl.OC(CCc1ccc(Cl)cc1)Cn1ccnc1 (stereo unspecified), the IC50 (Plasmodium falciparum; Plasmodium falciparum) is reported as 70 µM, the “Ratio IC50” value (CHO [1]) is reported as 4.5 and the IC50 (CHO [2]; Cricetulus griseus, CHO) is reported as 314 µM.

For Cl.Nc1ccc(SC[C@H]2CO[C@](CCc3ccc(Cl)cc3)(Cn3ccnc3)O2)cc1, the IC50 (Plasmodium falciparum; Plasmodium falciparum) was 3 µM, the “Ratio IC50” value (CHO [1]) was 84.7 and the IC50 (CHO [2]; Cricetulus griseus, CHO) was 254 µM.

Cl.Clc1ccc(CCC2(Cn3ccnc3)OCCO2)cc1 was tested, and the IC50 (Plasmodium falciparum; Plasmodium falciparum) was 9 µM, the “Ratio IC50” value (CHO [1]) was 9.3 and the IC50 (CHO [2]; Cricetulus griseus, CHO) was 84 µM.

Cl.Nc1ccccc1SC[C@H]1CO[C@](CCc2ccc(Cl)cc2)(Cn2ccnc2)O1 was tested, and the IC50 (Plasmodium falciparum; Plasmodium falciparum) was 3.3 µM, the “Ratio IC50” value (CHO [1]) was 2 and the IC50 (CHO [2]; Cricetulus griseus, CHO) was 6.6 µM.

For Cc1ccc(S(=O)(=O)OC[C@H]2CO[C@@](CCc3ccc(Cl)cc3)(Cn3ccnc3)O2)cc1, the IC50 (Plasmodium falciparum; Plasmodium falciparum) was 1.9 µM, the “Ratio IC50” value (CHO [1]) was 3 and the IC50 (CHO [2]; Cricetulus griseus, CHO) was 5.7 µM.

Cl.Clc1ccc(CC[C@]2(Cn3ccnc3)OC[C@@H](CSc3ccc4ccccc4c3)O2)cc1 was tested, and the IC50 (Plasmodium falciparum; Plasmodium falciparum) was 1.2 µM, the “Ratio IC50” value (CHO [1]) was 7.5 and the IC50 (CHO [2]; Cricetulus griseus, CHO) was 9 µM.

For Cl.Nc1ccc(SC[C@@H]2CO[C@@](CCc3ccc(Cl)cc3)(Cn3ccnc3)O2)cc1, the IC50 (Plasmodium falciparum; Plasmodium falciparum) was 1.3 µM, the “Ratio IC50” value (CHO [1]) was 287.7 and the IC50 (CHO [2]; Cricetulus griseus, CHO) was 374 µM.

Cl.O=C(CCc1ccc(Cl)cc1)Cn1ccnc1 was tested, and the IC50 (Plasmodium falciparum; Plasmodium falciparum) was 25 µM, the “Ratio IC50” value (CHO [1]) was 6.7 and the IC50 (CHO [2]; Cricetulus griseus, CHO) was 168 µM.

For C[C@@H]1CO[C@@](CCc2ccccc2)(Cn2ccnc2)O1.Cl, the IC50 (Plasmodium falciparum; Plasmodium falciparum) was 0.34 µM, the “Ratio IC50” value (CHO [1]) was 2226.7 and the IC50 (CHO [2]; Cricetulus griseus, CHO) was 668 µM.

With COc1ccc(CCC(O)Cn2ccnc2)cc1.Cl (stereo unspecified) the IC50 (Plasmodium falciparum; Plasmodium falciparum) was 38 µM, the “Ratio IC50” value (CHO [1]) was 3.1 and the IC50 (CHO [2]; Cricetulus griseus, CHO) was 116 µM.

In the case of Cl.FC[C@@H]1CO[C@@](CCc2ccc(Cl)cc2)(Cn2ccnc2)O1, the IC50 (Plasmodium falciparum; Plasmodium falciparum) is reported as 20 µM, the “Ratio IC50” value (CHO [1]) is reported as 1.2 and the IC50 (CHO [2]; Cricetulus griseus, CHO) is reported as 24 µM.

For Cl.Cl.Nc1ccc(OC[C@@H]2CO[C@@](CCc3ccc(Cl)cc3)(Cn3ccnc3)O2)cc1, the IC50 (Plasmodium falciparum; Plasmodium falciparum) was 1.3 µM, the “Ratio IC50” value (CHO [1]) was 10.8 and the IC50 (CHO [2]; Cricetulus griseus, CHO) was 14 µM.

In the case of Cl.Cl.Nc1ccccc1SC[C@H]1CO[C@@](CCc2ccc(Cl)cc2)(Cn2ccnc2)O1, the IC50 (Plasmodium falciparum; Plasmodium falciparum) is reported as 2.3 µM, the “Ratio IC50” value (CHO [1]) is reported as 4.8 and the IC50 (CHO [2]; Cricetulus griseus, CHO) is reported as 11 µM.

In the case of Cl.Nc1cccc(SC[C@@H]2CO[C@@](CCc3ccc(Cl)cc3)(Cn3ccnc3)O2)c1, the IC50 (Plasmodium falciparum; Plasmodium falciparum) is reported as 2 µM, the “Ratio IC50” value (CHO [1]) is reported as 5 and the IC50 (CHO [2]; Cricetulus griseus, CHO) is reported as 10 µM.

In the case of Cc1ccc(S(=O)(=O)OC[C@@H]2CO[C@](CCc3ccc(Cl)cc3)(Cn3ccnc3)O2)cc1.Cl, the IC50 (Plasmodium falciparum) is reported as 0.67 µM, the “Ratio IC50” value (CHO [1]) is reported as 10.4 and the IC50 (CHO [2]; cho) is reported as 7 µM.

In the case of Cl.Oc1ccc(OC[C@@H]2CO[C@@](CCc3ccc(Cl)cc3)(Cn3ccnc3)O2)cc1, the IC50 (Plasmodium falciparum; Plasmodium falciparum) is reported as 1.1 µM, the “Ratio IC50” value (CHO [1]) is reported as 0.8 and the IC50 (CHO [2]; Cricetulus griseus, CHO) is reported as 0.9 µM.

Cl.Cl.Nc1ccccc1SC[C@@H]1CO[C@@](CCc2ccc(Cl)cc2)(Cn2ccnc2)O1 was tested, and the IC50 (Plasmodium falciparum; Plasmodium falciparum) was 3.9 µM, the “Ratio IC50” value (CHO [1]) was 4.1 and the IC50 (CHO [2]; Cricetulus griseus, CHO) was 16 µM.

In the case of Cl.Cl.Nc1ccc(SC[C@H]2CO[C@@](CCc3ccc(Cl)cc3)(Cn3ccnc3)O2)cc1, the IC50 (Plasmodium falciparum; Plasmodium falciparum) is reported as 2.7 µM, the “Ratio IC50” value (CHO [1]) is reported as 2.2 and the IC50 (CHO [2]; Cricetulus griseus, CHO) is reported as 6 µM.

C[C@@H]1CO[C@@](CCc2ccc(Cl)cc2)(Cn2ccnc2)O1.Cl was tested, and the IC50 (Plasmodium falciparum; Plasmodium falciparum) was 7 µM, the “Ratio IC50” value (CHO [1]) was 7.3 and the IC50 (CHO [2]; Cricetulus griseus, CHO) was 51 µM.

Cc1ccc(S(=O)(=O)OC[C@@H]2CO[C@@](CCc3ccc(Cl)cc3)(Cn3ccnc3)O2)cc1 was tested, and the IC50 (Plasmodium falciparum; Plasmodium falciparum) was 2.9 µM, the “Ratio IC50” value (CHO [1]) was 2.8 and the IC50 (CHO [2]; Cricetulus griseus, CHO) was 8 µM.

For Cl.Clc1ccc(CC[C@@]2(Cn3ccnc3)OC[C@@H](CSc3ccc(Br)cc3)O2)cc1, the IC50 (Plasmodium falciparum; Plasmodium falciparum) was 0.9 µM, the “Ratio IC50” value (CHO [1]) was 13.3 and the IC50 (CHO [2]; Cricetulus griseus, CHO) was 12 µM.

With Cl.OC[C@@H]1CO[C@@](CCc2ccc(Cl)cc2)(Cn2ccnc2)O1 the IC50 (Plasmodium falciparum; Plasmodium falciparum) was 9 µM, the “Ratio IC50” value (CHO [1]) was 25.2 and the IC50 (CHO [2]; Cricetulus griseus, CHO) was 227 µM.

In the case of Cl.Cl.Nc1ccc(SC[C@@H]2CO[C@](CCc3ccc(Cl)cc3)(Cn3ccnc3)O2)cc1 [AZALANSTAT DIHYDROCHLORIDE], the IC50 (Plasmodium falciparum; Plasmodium falciparum) is reported as 0.8 µM, the “Ratio IC50” value (CHO [1]) is reported as 16.3 and the IC50 (CHO [2]; Cricetulus griseus, CHO) is reported as 13 µM.

For Cl.Cl.Nc1cccc(SC[C@@H]2CO[C@](CCc3ccc(Cl)cc3)(Cn3ccnc3)O2)c1, the IC50 (Plasmodium falciparum; Plasmodium falciparum) was 0.3 µM, the “Ratio IC50” value (CHO [1]) was 60 and the IC50 (CHO [2]; Cricetulus griseus, CHO) was 18 µM.

For C[C@H]1CO[C@@](CCc2ccc(Cl)cc2)(Cn2ccnc2)O1.Cl, the IC50 (Plasmodium falciparum; Plasmodium falciparum) was 4.1 µM, the “Ratio IC50” value (CHO [1]) was 9.5 and the IC50 (CHO [2]; Cricetulus griseus, CHO) was 39 µM.

Cl.Cl.Clc1ccc(CC[C@@]2(Cn3ccnc3)OC[C@@H](CSc3ccncc3)O2)cc1 was tested, and the IC50 (Plasmodium falciparum; Plasmodium falciparum) was 4.9 µM, the “Ratio IC50” value (CHO [1]) was 5.5 and the IC50 (CHO [2]; Cricetulus griseus, CHO) was 27 µM.

With Cl.Cl.Nc1cccc(SC[C@H]2CO[C@@](CCc3ccc(Cl)cc3)(Cn3ccnc3)O2)c1 the IC50 (Plasmodium falciparum; Plasmodium falciparum) was 1.2 µM, the “Ratio IC50” value (CHO [1]) was 7.5 and the IC50 (CHO [2]; Cricetulus griseus, CHO) was 9 µM.

In the case of Cc1ccc(S(=O)(=O)OC[C@H]2CO[C@](CCc3ccc(Cl)cc3)(Cn3ccnc3)O2)cc1, the IC50 (Plasmodium falciparum; Plasmodium falciparum) is reported as 2.8 µM, the “Ratio IC50” value (CHO [1]) is reported as 4.6 and the IC50 (CHO [2]; Cricetulus griseus, CHO) is reported as 13 µM.

Cl.Clc1ccc(CC[C@@]2(Cn3ccnc3)OC[C@@H](CSc3ccccc3)O2)cc1 was tested, and the IC50 (Plasmodium falciparum; Plasmodium falciparum) was 3.3 µM, the “Ratio IC50” value (CHO [1]) was 2.1 and the IC50 (CHO [2]; Cricetulus griseus, CHO) was 7 µM.

In the case of Cl.Fc1ccc(COC(CCc2ccc(Cl)cc2)Cn2ccnc2)cc1 (stereo unspecified), the IC50 (Plasmodium falciparum; Plasmodium falciparum) is reported as 0.8 µM, the “Ratio IC50” value (CHO [1]) is reported as 6.6 and the IC50 (CHO [2]; Cricetulus griseus, CHO) is reported as 5.3 µM.

For Cl.Clc1ccc(CC[C@@]2(Cn3ccnc3)OC[C@@H](CSc3ccc(Cl)cc3)O2)cc1, the IC50 (Plasmodium falciparum; Plasmodium falciparum) was 2.5 µM, the “Ratio IC50” value (CHO [1]) was 1.3 and the IC50 (CHO [2]; Cricetulus griseus, CHO) was 3.3 µM.

CSC[C@@H]1CO[C@@](CCc2ccc(Cl)cc2)(Cn2ccnc2)O1.Cl was tested, and the IC50 (Plasmodium falciparum; Plasmodium falciparum) was 2.1 µM, the “Ratio IC50” value (CHO [1]) was 4.7 and the IC50 (CHO [2]; Cricetulus griseus, CHO) was 9.3 µM.
